By ΔTm is commonly meant the shift of the melting midpoint relative to a reference. One may read the IC50 as the concentration that inhibits the measured activity by half.

Experimental findings from ChEMBL document CHEMBL3352181, “Novel phenyl and pyridyl substituted derivatives of isoindolines: Synthesis, antitumor activity and DNA binding features” (Eur J Med Chem, 2014) are described below.

Data set [1] concerns Calf thymus DNA. The data set is described as follows: Binding affinity to calf thymus DNA assessed as change in melting temperature at drug/ base pair ratio of 0.5 by spectrophotometry. Particulars: Bos taurus. The class given is nucleic-acid assay. Put shortly:
(§1)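 CT-DNA absorbance followed at 260 nm from 20 to 100 °C, rising 1 °C per min, in BPE buffer, with or without compound at drug/base-pair ratio 0.25 or 0.5. Tm taken as midpoint of the hyperchromic transition from first-derivative plots. ΔTm is Tm with compound minus Tm of DNA alone.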

Another data set concerns MCF7. The data set can be described thus: Antiproliferative activity against human MCF7 cells assessed as inhibition of cell proliferation after 72 hrs by MTT assay. The class given is functional, cell-based. Particulars: for IC50: Homo sapiens, MCF7, 72 h. The procedure, abridged: (§2)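 Cells grown as monolayers in DMEM with 10% FBS, 2 mM L-glutamine, penicillin/streptomycin, 37 °C, 5% CO2. Seeded at 5000/well on day 0. Compounds added after 24 h as five serial dilutions (0,01 to 100 µM), DMSO ≤0.1%, then 72 h. MTT read-out converted to percentage growth. IC50 by linear regression; quadruplicates in three experiments.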
(Tetrazolium dyes change colour on reduction, which living cells bring about.)

A further data set deals with BJ. The data set can be described thus: Antiproliferative activity against human BJ cells assessed as inhibition of cell proliferation after 72 hrs by MTT assay. The class given is cell-based. Particulars: 72 h; for IC50: Homo sapiens, BJ; for inhibition (INH): human, bj. The procedure, abridged: as §2
A further data set deals with SW-620. The data set can be described thus: (§3) Antiproliferative activity against human SW620 cells assessed as inhibition of cell proliferation after 72 hrs by MTT assay. The class given is functional, cell-based. Put shortly:
as §2

The nature of data set [2]: as §3. The class given is functional, cell-based, SW-620. Particulars: Homo sapiens, SW-620, 72 h. The procedure, abridged: as §2
Data set [3] addresses T1, DNA topoisomerase 1 (Homo sapiens) (UniProt P11387).
T1 sequence (whole entry): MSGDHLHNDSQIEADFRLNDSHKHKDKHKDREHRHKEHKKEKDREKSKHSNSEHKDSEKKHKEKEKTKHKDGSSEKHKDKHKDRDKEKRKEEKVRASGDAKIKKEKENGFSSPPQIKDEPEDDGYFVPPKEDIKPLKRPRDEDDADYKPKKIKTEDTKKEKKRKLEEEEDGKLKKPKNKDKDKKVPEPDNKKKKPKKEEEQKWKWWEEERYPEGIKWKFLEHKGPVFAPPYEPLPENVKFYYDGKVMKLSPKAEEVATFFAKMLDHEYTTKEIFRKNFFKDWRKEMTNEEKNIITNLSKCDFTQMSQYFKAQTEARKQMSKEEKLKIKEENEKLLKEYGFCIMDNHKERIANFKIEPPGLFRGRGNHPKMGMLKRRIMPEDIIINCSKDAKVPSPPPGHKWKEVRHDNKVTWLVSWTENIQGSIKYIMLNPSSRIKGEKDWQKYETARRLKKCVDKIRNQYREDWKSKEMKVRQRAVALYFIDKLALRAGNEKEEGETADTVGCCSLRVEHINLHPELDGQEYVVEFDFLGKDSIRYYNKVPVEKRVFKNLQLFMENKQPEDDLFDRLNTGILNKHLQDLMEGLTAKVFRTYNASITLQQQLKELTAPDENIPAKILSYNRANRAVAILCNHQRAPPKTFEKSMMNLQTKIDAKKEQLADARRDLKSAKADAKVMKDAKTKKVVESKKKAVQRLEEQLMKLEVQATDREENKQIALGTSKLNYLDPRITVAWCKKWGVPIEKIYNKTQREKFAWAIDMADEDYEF
The data set can be described thus: Inhibition of human topoisomerase 1 assessed as topoisomerase poison activity by measuring generation of open circular DNA using supercoiled pUC19 DNA at 5 to 50 uM by agarose gel electrophoresis. The procedure, abridged: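 Supercoiled pUC19 plasmid was incubated with human topoisomerase I and graded compound concentrations. Reactions were stopped with SDS and proteinase K. DNA forms were resolved on 1% agarose in TBE (2 h, 120 V), post-stained with ethidium bromide and photographed under UV. Poisoning was read as appearance of nicked DNA, with camptothecin as the positive control.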

Data set [4] relates to Nucleic Acid. The data set is described as follows: Induction of DNA intercalation in supercoiled pUC19 DNA in presence of human topoisomerase 1 assessed as effect on topoisomerase 1-mediated DNA relaxation at 50 uM by agarose gel electrophoresis. The class given is nucleic-acid assay. Particulars: Escherichia coli. Put shortly: (§4)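 Supercoiled pUC19 incubated with human topoisomerase I and graded compound concentrations. Stopped with SDS/proteinase K. DNA forms resolved on 1% agarose in TBE, 2 h at 120 V, stained post-run with ethidium bromide and viewed under UV. Camptothecin was the topo I poison control.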

In the next data set the test system is HepG2. The data set can be described thus: Antiproliferative activity against human HepG2 cells assessed as inhibition of cell proliferation after 72 hrs by MTT assay. The class given is functional, cell-based. Particulars: for IC50: HepG2, 72 h. The procedure, abridged: as §2
The next data set concerns HeLa. The data set can be described thus: Antiproliferative activity against human HeLa cells assessed as inhibition of cell proliferation after 72 hrs by MTT assay. The class given is functional, cell-based. Particulars: for IC50: Homo sapiens, HeLa, 72 h. The procedure, abridged:
as §2

Data set [5] can be described thus: Binding affinity to pBluescript 265 bp DNA fragment (unknown origin) assessed binding to AT-rich ATTA sequence at 1 to 25 uM incubated for 15 mins by DNase-1 foot printing assay. The procedure, abridged:
(§5)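 265 bp EcoRI/PvuII fragment of pBluescript, 3'-end labelled with α[32P]-dATP, incubated with compound (up to 50 µM) for 15 min at 37 °C, then mildly digested with DNase I. Run on 8% denaturing polyacrylamide/8 M urea gels and imaged by phosphor screen. Base positions assigned against a DMS/piperidine G-track.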

Data set [6] in a line: Antiproliferative activity against human WI38 cells assessed as inhibition of cell proliferation after 72 hrs by MTT assay. The class given is cell-based, WI-38. The procedure, abridged:
as §2

For data set [7], the system named is Calf thymus DNA. The data set can be described thus: Binding affinity to calf thymus DNA at 50 uM circular dichroism spectroscopy. Particulars: Bos taurus. The class given is nucleic-acid assay. Put shortly:
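CD spectra recorded from 480 to 230 nm, 10 mm path, 20 °C, in BPE buffer. CT-DNA (50 µM) incubated with compound rising from 1 to 60 µM or to 80 µM. Compound without DNA served as the control for intrinsic CD.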

Data set [8] can be described thus: Binding affinity to pBluescript 265 bp DNA fragment (unknown origin) assessed binding to ACAA sequence at 1 to 25 uM incubated for 15 mins by DNase-1 foot printing assay. The procedure, abridged:
as §5

Data set [9] can be described thus: Binding affinity to pBluescript 265 bp DNA fragment (unknown origin) assessed binding to TTGT) sequence at 1 to 25 uM incubated for 15 mins by DNase-1 foot printing assay. Put shortly: as §5
Data set [10] concerns Calf thymus DNA. The data set can be described thus: Binding affinity to calf thymus DNA assessed as change in melting temperature at drug/ base pair ratio of 0.25 by spectrophotometry. The class given is nucleic-acid assay. Particulars: Bos taurus. Put shortly: as §1
A short description of data set [11]: Binding affinity to pBluescript 265 bp DNA fragment (unknown origin) assessed binding to AT-rich AATT sequence at 1 to 25 uM incubated for 15 mins by DNase-1 foot printing assay. The procedure, abridged:
as §5

The nature of data set [12]: Binding affinity to pBluescript 265 bp DNA fragment (unknown origin) at 1 to 25 uM incubated for 15 mins by DNase-1 foot printing assay. The procedure, abridged: as §5
Data set [13] concerns Nucleic Acid. The data set is described as follows: Induction of DNA intercalation in supercoiled pUC19 DNA in presence of human topoisomerase 1 assessed as effect on topoisomerase 1-mediated DNA relaxation at 5 to 50 uM by agarose gel electrophoresis. The class given is nucleic-acid assay. Particulars: Escherichia coli. Put shortly: as §4

Activity calls are given as the source filed them. The calls are words filed in the database; no cut-off is given here.

On to `Cc1ccnc(/N=C2\c3ccccc3CN2c2cc(C)ccn2)c1`, for which the ΔTm in the data set with Calf thymus DNA [1] was 0 °C. In addition, the inhibition entry with MCF7, in the data set with SW-620, in the data set with HepG2 and with HeLa was “Dose-dependent effect” each time. Also, the IC50 was 0.7 µM in the data set with MCF7; 80.1 µM in the data set with BJ; > 100 µM in data set [2]; 43.2 µM in the data set with HepG2; 97.1 µM in the data set with HeLa. Moreover, the “inhibition (INH)” value in the data set with BJ is “Dose-dependent effect”. For the same compound, in data set [3], the inhibition entry was “inactive”. Moreover, in the data set with Nucleic Acid [4], the outcome was Active.
On to `CC(C)NC(=N)c1ccc(/N=C2\c3ccccc3CN2c2ccc(C(=N)NC(C)C)cc2)cc1.Cl`, for which the ΔTm worked out at 11.3 °C in the data set with Calf thymus DNA [1] and 6.3 °C with Calf thymus DNA [10]. In addition, the inhibition result in the data set with MCF7, with SW-620, in the data set with HepG2 and with HeLa was “Dose-dependent effect” each time. The concentration for half-maximal inhibition (IC50) was 53.4 µM with MCF7; 53.9 µM in data set [6] (Homo sapiens, WI-38, 72 h); > 100 µM in [2]; 62.2 µM in the data set on HepG2; > 100 µM with HeLa. The result (in [5]; in the data set on Calf thymus DNA [7]; in data set [8]; in data set [9]; in data set [11]) was Active. Moreover, the “inhibition (INH)” value in data set [6] (human, wi-38, 72 h) was “Dose-dependent effect”. Also, the inhibition result in [3] was “inactive”. In addition, the result in the data set on Nucleic Acid [4] was inactive.
For the compound `Cl.c1ccc2c(c1)CN(c1ccc(C3=NCCN3)cc1)/C2=N/c1ccc(C2=NCCN2)cc1`, the ΔTm was 19.6 °C in the data set on Calf thymus DNA [1] and 16 °C in the data set with Calf thymus DNA [10]. The inhibition result in the data set on MCF7, with SW-620, in the data set on HepG2 and in the data set on HeLa was “Dose-dependent effect” each time. Moreover, the IC50 in the data set with MCF7 is 20 µM; with BJ it was 8.77 µM; in data set [2], > 100 µM; in the data set on HepG2, 83.2 µM; with HeLa, 78 µM. In addition, the “inhibition (INH)” value in the data set on BJ is recorded as “Dose-dependent effect”. Moreover, the outcome in [12] was inactive. The outcome in the data set on Calf thymus DNA [7] and in the data set with Nucleic Acid [13] was Active. Also, the inhibition entry in data set [3] is “inactive”.
